Experimental data taken from ChEMBL document CHEMBL3526093, “Oxidative ipso substitution of 2,4-difluoro-benzylphthalazines: identification of a rare stable quinone methide and subsequent GSH conjugate” (Drug Metab Dispos, 2012).

Legend:
Liver microsome [1] = assay: Drug level in human liver microsomes treated with 10 uM [2-(6-(4-(4-(2,4-difluorobenzyl)phthalazin-1-yl)piperazin-1-yl)pyridin-3-yl)propan-2-ol] by LC/MS method; type: ADME
Summary of the method: (§1)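 Pooled human liver microsomes (1 mg/ml protein) in 0.1 M KH2PO4 pH 7.4 with 5 mM MgCl2 and substrate, prewarmed 2 min at 37°C with shaking. Started with 2 mM NADPH, then 5 mM GSH added 3 min later. Controls omitted GSH or NADPH. Samples at 0, 0.5 and 1 h quenched in ice-cold acetonitrile, centrifuged, supernatant analysed by positive-ion ESI LC/MSn.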

Cytochrome P450 3A4 [2] = target: T1, Cytochrome P450 3A4 (Homo sapiens, UniProt P08684); assay: Drug metabolism assessed as human CYP3A4-mediated compound formation using 10 uM [2-(6-(4-(4-(2,4-difluorobenzyl)phthalazin-1-yl)piperazin-1-yl)pyridin-3-yl)propan-2-ol] by LC/MS method; type: ADME; details: recombinant enzyme
T1 sequence (P08684 whole entry): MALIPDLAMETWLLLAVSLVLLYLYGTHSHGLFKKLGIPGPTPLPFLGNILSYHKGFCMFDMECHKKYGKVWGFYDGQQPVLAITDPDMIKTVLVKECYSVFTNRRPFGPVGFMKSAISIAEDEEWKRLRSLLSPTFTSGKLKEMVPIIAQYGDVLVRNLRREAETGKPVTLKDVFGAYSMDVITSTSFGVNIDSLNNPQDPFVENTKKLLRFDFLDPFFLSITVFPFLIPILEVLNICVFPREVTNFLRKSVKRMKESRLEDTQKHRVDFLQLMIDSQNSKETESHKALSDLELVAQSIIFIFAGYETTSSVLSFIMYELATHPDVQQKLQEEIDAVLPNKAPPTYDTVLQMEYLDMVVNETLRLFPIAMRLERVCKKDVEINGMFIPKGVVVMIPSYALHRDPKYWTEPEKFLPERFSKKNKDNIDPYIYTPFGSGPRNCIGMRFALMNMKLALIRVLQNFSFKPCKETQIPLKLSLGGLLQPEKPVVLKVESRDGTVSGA
Summary of the method: (§2)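 Recombinant human P450 Supersomes (100 pmol/ml enzyme) in 0.1 M KH2PO4 pH 7.4 with 5 mM MgCl2 and substrate, prewarmed 2 min at 37°C. NADPH (2 mM) started the reaction, with GSH (5 mM) added 3 min later. Controls lacked GSH or NADPH. Aliquots at 0, 0.5 and 1 h were stopped in ice-cold acetonitrile, spun, and supernatants run on LC/MSn.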

[3] = Retention time of the compound by LC/MS method; type: physicochemical
Summary of the method: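 Reversed-phase C18 column (2.1 × 150 mm), 20 µl injection, 0.25 ml/min. A: 10 mM ammonium formate/0.1% formic acid in water. B: acetonitrile/0.1% formic acid. Gradient held at 10% B for 5 min, then to 90% B over 24 min, back to 10% B over 2 min, held 3 min (35 min run). Positive-ion electrospray detection.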

[4] = Half life under physiological conditions; type: ADME
Cytochrome P450 2E1 = Cytochrome P450 2E1 (Homo sapiens, UniProt P05181); assay: Drug metabolism assessed as human CYP2E1-mediated quinone methide metabolite formation at 10 uM by LC/MS method; type: ADME; details: recombinant enzyme; summary of the method: as §2
Chain of Cytochrome P450 2E1 (P05181 whole entry): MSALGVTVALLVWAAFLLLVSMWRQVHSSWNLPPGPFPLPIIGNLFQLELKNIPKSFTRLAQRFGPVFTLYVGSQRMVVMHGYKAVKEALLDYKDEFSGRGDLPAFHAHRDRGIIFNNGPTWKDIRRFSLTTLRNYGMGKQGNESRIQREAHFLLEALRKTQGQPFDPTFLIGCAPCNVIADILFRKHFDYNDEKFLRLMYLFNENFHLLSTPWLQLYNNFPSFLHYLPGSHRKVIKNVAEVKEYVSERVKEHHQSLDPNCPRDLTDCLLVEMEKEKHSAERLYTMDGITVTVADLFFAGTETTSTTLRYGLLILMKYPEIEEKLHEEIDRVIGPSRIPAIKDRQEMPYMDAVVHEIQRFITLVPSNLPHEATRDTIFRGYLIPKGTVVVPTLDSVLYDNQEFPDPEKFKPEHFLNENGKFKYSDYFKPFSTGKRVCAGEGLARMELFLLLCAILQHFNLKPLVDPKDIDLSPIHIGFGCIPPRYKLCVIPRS

Cytochrome P450 2D6 = Cytochrome P450 2D6 (Homo sapiens, UniProt P10635); assay: Drug metabolism assessed as human CYP2D6-mediated quinone methide metabolite formation at 10 uM by LC/MS method; type: ADME; details: recombinant enzyme; summary of the method: as §2
Chain of Cytochrome P450 2D6 (P10635 whole entry): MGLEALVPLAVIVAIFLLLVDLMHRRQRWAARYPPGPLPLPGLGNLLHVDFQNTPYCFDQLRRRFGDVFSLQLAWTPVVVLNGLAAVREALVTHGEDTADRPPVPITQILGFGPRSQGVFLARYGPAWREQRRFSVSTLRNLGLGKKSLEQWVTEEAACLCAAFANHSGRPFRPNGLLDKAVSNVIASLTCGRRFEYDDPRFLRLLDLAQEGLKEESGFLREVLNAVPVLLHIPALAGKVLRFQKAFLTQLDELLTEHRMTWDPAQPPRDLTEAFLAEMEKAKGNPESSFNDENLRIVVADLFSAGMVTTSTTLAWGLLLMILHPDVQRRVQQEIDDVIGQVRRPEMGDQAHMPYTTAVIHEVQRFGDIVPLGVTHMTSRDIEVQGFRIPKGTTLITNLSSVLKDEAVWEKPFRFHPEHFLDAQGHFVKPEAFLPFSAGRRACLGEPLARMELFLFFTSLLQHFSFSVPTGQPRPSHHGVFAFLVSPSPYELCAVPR

Liver microsome [5] = assay: Drug metabolism in human liver microsomes assessed as quinone methide metabolite formation at 10 uM by LC/MS method; type: ADME; summary of the method: as §1
Cytochrome P450 2C9 = Cytochrome P450 2C9 (Homo sapiens, UniProt P11712); assay: Drug metabolism assessed as human CYP2C9-mediated quinone methide metabolite formation at 10 uM by LC/MS method; type: ADME; details: recombinant enzyme; summary of the method: as §2
Chain of Cytochrome P450 2C9 (P11712 whole entry): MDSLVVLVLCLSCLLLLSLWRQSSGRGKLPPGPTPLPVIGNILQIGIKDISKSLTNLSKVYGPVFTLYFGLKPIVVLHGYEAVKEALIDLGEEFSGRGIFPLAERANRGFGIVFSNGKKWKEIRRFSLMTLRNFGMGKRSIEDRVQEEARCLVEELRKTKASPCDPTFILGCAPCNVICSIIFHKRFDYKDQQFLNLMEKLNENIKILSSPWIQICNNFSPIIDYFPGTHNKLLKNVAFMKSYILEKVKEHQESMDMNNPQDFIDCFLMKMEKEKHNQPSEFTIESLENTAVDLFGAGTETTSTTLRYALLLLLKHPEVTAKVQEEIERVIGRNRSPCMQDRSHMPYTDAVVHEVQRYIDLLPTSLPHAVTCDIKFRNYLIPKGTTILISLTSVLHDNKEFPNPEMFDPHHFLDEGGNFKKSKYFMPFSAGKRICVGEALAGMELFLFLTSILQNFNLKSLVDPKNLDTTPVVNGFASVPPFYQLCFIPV

Cytochrome P450 2C19 = Cytochrome P450 2C19 (Homo sapiens, UniProt P33261); assay: Drug metabolism assessed as human CYP2C19-mediated quinone methide metabolite formation at 10 uM by LC/MS method; type: ADME; details: recombinant enzyme; summary of the method: as §2
Chain of Cytochrome P450 2C19 (P33261 whole entry): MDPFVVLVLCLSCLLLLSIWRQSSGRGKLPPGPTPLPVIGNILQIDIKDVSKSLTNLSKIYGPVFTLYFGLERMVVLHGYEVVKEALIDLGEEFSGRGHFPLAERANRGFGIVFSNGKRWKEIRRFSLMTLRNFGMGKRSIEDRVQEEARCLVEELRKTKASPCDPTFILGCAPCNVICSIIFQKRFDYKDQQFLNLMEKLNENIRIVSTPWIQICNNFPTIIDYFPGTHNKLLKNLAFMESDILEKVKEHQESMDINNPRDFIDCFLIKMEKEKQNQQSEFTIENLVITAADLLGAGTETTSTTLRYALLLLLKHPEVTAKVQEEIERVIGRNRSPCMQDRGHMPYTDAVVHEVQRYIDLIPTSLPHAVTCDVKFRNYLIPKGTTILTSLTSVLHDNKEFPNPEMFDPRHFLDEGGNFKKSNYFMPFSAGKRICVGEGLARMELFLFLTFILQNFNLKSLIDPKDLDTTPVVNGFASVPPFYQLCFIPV

Cytochrome P450 1A2 = target: T2, Cytochrome P450 1A2 (Homo sapiens, UniProt P05177); assay: Drug metabolism assessed as human CYP1A2-mediated quinone methide metabolite formation at 10 uM by LC/MS method; type: ADME; details: recombinant enzyme; summary of the method: as §2
T2 sequence (P05177 whole entry): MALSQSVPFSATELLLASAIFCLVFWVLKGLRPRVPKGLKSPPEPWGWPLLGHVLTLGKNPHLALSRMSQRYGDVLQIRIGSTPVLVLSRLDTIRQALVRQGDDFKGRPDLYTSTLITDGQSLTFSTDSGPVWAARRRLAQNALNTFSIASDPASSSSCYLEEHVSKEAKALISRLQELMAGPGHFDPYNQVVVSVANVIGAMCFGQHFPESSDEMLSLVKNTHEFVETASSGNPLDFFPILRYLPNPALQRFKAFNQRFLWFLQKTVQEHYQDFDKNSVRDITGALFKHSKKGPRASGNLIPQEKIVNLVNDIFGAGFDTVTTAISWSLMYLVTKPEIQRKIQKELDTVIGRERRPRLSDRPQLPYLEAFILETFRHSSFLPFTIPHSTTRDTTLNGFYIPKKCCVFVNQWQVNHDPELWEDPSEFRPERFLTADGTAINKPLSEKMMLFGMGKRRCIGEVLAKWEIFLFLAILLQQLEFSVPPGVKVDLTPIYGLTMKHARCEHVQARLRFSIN

Cytochrome P450 3A4 [6] = target: T1, Cytochrome P450 3A4; assay: Drug metabolism assessed as human CYP3A4-mediated quinone methide metabolite formation at 10 uM by LC/MS method; type: ADME; details: recombinant enzyme; summary of the method: as §2

Drug metabolism (Liver microsome [1]) | Drug metabolism (Cytochrome P450 3A4 [2]) | Retention_time [3] | half-life [4] | Structure (SMILES) | further results
metabolite_detected | metabolite_detected | 17.46 min | – | CC(C)(O)c1ccc(N2CCN(c3nnc(/C=C4\C=CC(=O)C=C4F)c4ccccc34)CC2)nc1 | –
– | – | – | 3 h | C/C=C(/C(=C1C=CC(=O)C=C1)c1ccc(OCCN(C)C)cc1)c1ccccc1 | –
– | – | – | 4 h | C/C=C(/C(=C1C=CC(=O)C=C1)c1ccccc1)c1ccccc1 | –
– | – | 14.8 min | – | CC(C)(O)c1ccc(N2CCN(c3nnc(Cc4ccc(F)cc4F)c4ccccc34)CC2)nc1 | Drug metabolism (Cytochrome P450 2E1): metabolite_not_detected; Drug metabolism (Cytochrome P450 2D6): metabolite_not_detected; Drug metabolism (Liver microsome [5]): metabolite_detected; Drug metabolism (Cytochrome P450 2C9): metabolite_not_detected; Drug metabolism (Cytochrome P450 2C19): metabolite_not_detected; Drug metabolism (Cytochrome P450 1A2): metabolite_not_detected; Drug metabolism (Cytochrome P450 3A4 [6]): metabolite_detected
metabolite_detected | metabolite_detected | 9.92 min | – | CC(C)(O)c1ccc(N2CCN(c3nnc(Cc4cc(SC[C@H](NC(=O)CC[C@H](N)C(=O)O)C(=O)NCC(=O)O)c(O)cc4F)c4ccccc34)CC2)nc1 | –
